Measurements as given in ChEMBL document CHEMBL1133571, “Extended TIP(P) analogues as precursors for labeled delta-opioid receptor ligands” (J Med Chem, 2000).
Where “and” joins values, the source holds several entries; their conditions need not be identical. Equal values may be shown once. Where a SMILES comes first, the peptide text is derived from it. [ ]: non-standard residue; d: D form. Tic = O=C(O)[C@@H]1Cc2ccccc2CN1

Assays:
[1] = target: Delta-type opioid receptor (Homo sapiens, UniProt P41143); assay: Affinity towards human Opioid receptor delta 1 on CHO cell membranes using [3H]DPDPE displacement.
Chain of Delta-type opioid receptor (P41143 whole entry): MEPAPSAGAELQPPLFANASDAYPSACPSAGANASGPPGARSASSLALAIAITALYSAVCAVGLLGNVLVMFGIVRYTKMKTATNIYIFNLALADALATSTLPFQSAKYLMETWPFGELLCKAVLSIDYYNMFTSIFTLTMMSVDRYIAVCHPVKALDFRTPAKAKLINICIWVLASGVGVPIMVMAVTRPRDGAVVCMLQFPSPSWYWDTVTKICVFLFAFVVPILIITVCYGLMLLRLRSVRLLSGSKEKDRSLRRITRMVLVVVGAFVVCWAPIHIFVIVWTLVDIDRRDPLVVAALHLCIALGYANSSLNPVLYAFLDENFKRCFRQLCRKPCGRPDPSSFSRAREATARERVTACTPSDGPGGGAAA
Outline: (§1)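 Membranes from CHO cells stably expressing cloned δ or µ receptors. Incubated 90 min at 22 °C with peptide concentrations up to 10 µM, 3 mM Mg2+, and peptidase inhibitors (10 µM bestatin, 30 µM captopril, 50 µM L-leucyl-L-leucine). Nonspecific binding measured with 10 µM unlabeled ligand. IC50 from nonlinear regression converted to Ki by Cheng-Prusoff (KD: [3H]DPDPE 0.5 nM, δ; [3H]DAMGO 0.644 nM, µ).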

Mu-type opioid receptor = Mu-type opioid receptor (Homo sapiens, UniProt P35372); assay: Affinity towards human Opioid receptor mu 1 on CHO cell membranes using [3H]DAMGO displacement.; outline: as §1
Chain of Mu-type opioid receptor (P35372 whole entry): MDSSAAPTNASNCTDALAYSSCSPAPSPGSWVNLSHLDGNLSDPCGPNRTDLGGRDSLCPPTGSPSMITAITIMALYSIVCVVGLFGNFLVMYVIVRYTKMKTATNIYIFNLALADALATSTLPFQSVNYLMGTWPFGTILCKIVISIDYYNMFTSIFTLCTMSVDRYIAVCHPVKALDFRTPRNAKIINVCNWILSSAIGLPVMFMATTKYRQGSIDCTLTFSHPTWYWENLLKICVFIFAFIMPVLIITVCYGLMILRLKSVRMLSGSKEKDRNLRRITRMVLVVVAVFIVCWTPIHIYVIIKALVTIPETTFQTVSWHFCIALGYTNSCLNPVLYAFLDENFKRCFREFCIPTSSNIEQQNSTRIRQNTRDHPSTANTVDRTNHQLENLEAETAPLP

SMILES	Ki [1]	Ki (Mu-type opioid receptor) [nM]
NC(=O)C[C@@H](NC(=O)[C@H](Cc1ccccc1)NC(=O)[C@@H]1Cc2ccccc2CN1C(=O)[C@@H](N)Cc1ccc(O)cc1)C(=O)O	13.7 nM	> 4500
NC(=O)[C@@H](CC(=O)O)NC(=O)[C@H](Cc1ccccc1)NC(=O)[C@@H]1Cc2ccccc2CN1C(=O)[C@@H](N)Cc1ccc(O)cc1	69 nM	> 4500
NC(=O)[C@@H](CCC(=O)O)NC(=O)[C@H](Cc1ccccc1)NC(=O)[C@H](Cc1ccccc1)NC(=O)[C@@H]1Cc2ccccc2CN1C(=O)[C@@H](N)Cc1ccc(O)cc1	7.8 nM	1950
NC(=O)CC[C@@H](NC(=O)[C@H](Cc1ccccc1)NC(=O)[C@@H]1Cc2ccccc2CN1C(=O)[C@@H](N)Cc1ccc(O)cc1)C(=O)O	5 nM	> 4500
NC(=O)[C@H](CCC(=O)O)NC(=O)[C@H](Cc1ccccc1)NC(=O)[C@@H]1Cc2ccccc2CN1C(=O)[C@@H](N)Cc1ccc(O)cc1	19.9 nM	4500
NC(=O)CC[C@@H](NC(=O)[C@H](Cc1ccccc1)NC(=O)[C@H](Cc1ccccc1)NC(=O)[C@@H]1Cc2ccccc2CN1C(=O)[C@@H](N)Cc1ccc(O)cc1)C(=O)O	5.1 nM	> 4500
NC(=O)C[C@H](NC(=O)[C@H](Cc1ccccc1)NC(=O)[C@H](Cc1ccccc1)NC(=O)[C@@H]1Cc2ccccc2CN1C(=O)[C@@H](N)Cc1ccc(O)cc1)C(=O)O	7.1 nM	> 4500
NC(=O)C[C@H](NC(=O)[C@H](Cc1ccccc1)NC(=O)[C@@H]1Cc2ccccc2CN1C(=O)[C@@H](N)Cc1ccc(O)cc1)C(=O)O	61.1 nM	> 4500
NC(=O)[C@H](CC(=O)O)NC(=O)[C@H](Cc1ccccc1)NC(=O)[C@H](Cc1ccccc1)NC(=O)[C@@H]1Cc2ccccc2CN1C(=O)[C@@H](N)Cc1ccc(O)cc1	9.5 nM	> 4000
NC(=O)CC[C@H](NC(=O)[C@H](Cc1ccccc1)NC(=O)[C@H](Cc1ccccc1)NC(=O)[C@@H]1Cc2ccccc2CN1C(=O)[C@@H](N)Cc1ccc(O)cc1)C(=O)O	9.7 nM	> 4500
CC(=O)NCCCC[C@@H](NC(=O)[C@H](Cc1ccccc1)NC(=O)[C@@H]1Cc2ccccc2CN1C(=O)[C@@H](N)Cc1ccc(O)cc1)C(=O)O	21.6 nM	> 4500
NC(=O)CC[C@H](NC(=O)[C@H](Cc1ccccc1)NC(=O)[C@@H]1Cc2ccccc2CN1C(=O)[C@@H](N)Cc1ccc(O)cc1)C(=O)O	37.7 nM	> 4500
CC(=O)NCCCC[C@@H](NC(=O)[C@H](Cc1ccccc1)NC(=O)[C@H](Cc1ccccc1)NC(=O)[C@@H]1Cc2ccccc2CN1C(=O)[C@@H](N)Cc1ccc(O)cc1)C(=O)O	16.3 nM and 21.5 nM	> 4500
CC(=O)NCCCC[C@H](NC(=O)[C@H](Cc1ccccc1)NC(=O)[C@@H]1Cc2ccccc2CN1C(=O)[C@@H](N)Cc1ccc(O)cc1)C(=O)O	27.8 nM	> 4500
N[C@@H](Cc1ccc(O)cc1)C(=O)N1Cc2ccccc2C[C@H]1C(=O)N[C@@H](Cc1ccccc1)C(=O)O (H-Tyr-[Tic]-Phe-OH)	148 nM	> 4500
NC(=O)[C@H](CCC(=O)O)NC(=O)[C@H](Cc1ccccc1)NC(=O)[C@H](Cc1ccccc1)NC(=O)[C@@H]1Cc2ccccc2CN1C(=O)[C@@H](N)Cc1ccc(O)cc1	9.9 nM	> 4500
NC(=O)C[C@@H](NC(=O)[C@H](Cc1ccccc1)NC(=O)[C@H](Cc1ccccc1)NC(=O)[C@@H]1Cc2ccccc2CN1C(=O)[C@@H](N)Cc1ccc(O)cc1)C(=O)O	8.1 nM	3200
NC(=O)[C@H](CC(=O)O)NC(=O)[C@H](Cc1ccccc1)NC(=O)[C@@H]1Cc2ccccc2CN1C(=O)[C@@H](N)Cc1ccc(O)cc1	21.4 nM	> 4500
NC(=O)[C@@H](CCC(=O)O)NC(=O)[C@H](Cc1ccccc1)NC(=O)[C@@H]1Cc2ccccc2CN1C(=O)[C@@H](N)Cc1ccc(O)cc1	34.9 nM	> 4500
N[C@@H](Cc1ccc(O)cc1)C(=O)N1Cc2ccccc2C[C@H]1C(=O)N[C@@H](Cc1ccccc1)C(=O)N[C@@H](Cc1ccccc1)C(=O)O (H-Y[Tic]FF-OH)	6.1 nM and 1.22 nM	> 4500
NC(=O)[C@@H](CC(=O)O)NC(=O)[C@H](Cc1ccccc1)NC(=O)[C@H](Cc1ccccc1)NC(=O)[C@@H]1Cc2ccccc2CN1C(=O)[C@@H](N)Cc1ccc(O)cc1	10.3 nM	3280
